Here are results for 2 molecules from ChEMBL document CHEMBL4400523, “Synthesis of novel pyrido[1,2-c]pyrimidine derivatives with rigidized tryptamine moiety as potential SSRI and 5-HT1A receptor ligands” (Eur J Med Chem, 2019).

pKi: −log10 of the molar value. Active and inactive are the calls of the source. No cut-off for these calls is given here.

Data set [1] deals with Sodium-dependent serotonin transporter (Rattus norvegicus, UniProt P31652). As to the kind of experiment: Displacement of [3H]-citalopram from SERT in rat cortex tissue measured after 60 mins by microbeta scintillation counting analysis. In outline:
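Rat cortex tissue suspension with 1.0 nM [3H]-citalopram in 50 mM Tris pH 7.7, 150 mM NaCl, 5 mM KCl. Incubated 60 min at 24 °C, in duplicate. GF/B filtration, scintillation counting. One-site fit, Ki via Cheng–Prusoff with in-house Kd.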

Data set [2] relates to Mus musculus. As to the kind of experiment: Induction of hypothermia in CD-1 mouse assessed as change in body temperature at 5 mg/kg, ip measured after 90 mins by thermometric method. Type of data set: functional, organism-based. In outline: (§1)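 Male CD-1 mice (23–40 g), 6–8 per dose, given compound ip in 10% aqueous DMSO (10 mL/kg). Rectal temperature was read by thermometer 30, 60, 90 and 120 min after dosing. Results are expressed as change from basal temperature at experiment start. Analysis by Dunnett's test.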

Data set [3] concerns Mus musculus. As to the kind of experiment: Induction of hypothermia in CD-1 mouse assessed as change in body temperature at 15 mg/kg, ip measured after 30 mins by thermometric method (Rvb <= 0.4 deg C). Type of data set: functional, organism-based. In outline:
as §1

Data set [4] relates to Mus musculus. As to the kind of experiment: Induction of hypothermia in CD-1 mouse assessed as change in body temperature at 17.5 mg/kg, ip measured after 60 mins by thermometric method (reference value: 0.1 deg C). Type of data set: functional, organism-based. The essentials:
as §1

For data set [5], the system named is Mus musculus. As to the kind of experiment: Induction of hypothermia in CD-1 mouse assessed as change in body temperature at 15 mg/kg, ip measured after 90 mins by thermometric method (reference value: -0.1 to 0.1 deg C). In kind it is functional, organism-based. The essentials: as §1
The next data set has as its target D(2) dopamine receptor (Homo sapiens, UniProt P14416). As to the kind of experiment: Displacement of [3H]-raclopride from recombinant human D2 receptor expressed in HEK293 cells measured after 1 hr by microbeta scintillation counting analysis. Type of data set: cell-based.
In data set [6] the test system is Mus musculus. As to the kind of experiment: Induction of hypothermia in CD-1 mouse assessed as change in body temperature at 20 mg/kg, ip measured after 60 mins by thermometric method. Type of data set: functional, organism-based. In outline: as §1
In data set [7] the test system is Mus musculus. As to the kind of experiment: Induction of hypothermia in CD-1 mouse assessed as change in body temperature at 17.5 mg/kg, ip measured after 90 mins by thermometric method (reference value: -0.1 to 0.1 deg C). In kind it is functional, organism-based. The essentials:
as §1

In data set [8] the test system is Mus musculus. As to the kind of experiment: Induction of hypothermia in CD-1 mouse assessed as change in body temperature at 17.5 mg/kg, ip measured after 30 mins by thermometric method (Rvb <= 0.4 deg C). Type of data set: functional, organism-based. The essentials: as §1
Data set [9] has as its system Mus musculus. As to the kind of experiment: Induction of hypothermia in CD-1 mouse assessed as change in body temperature at 20 mg/kg, ip measured after 90 mins by thermometric method. Type of data set: functional, organism-based. The essentials: as §1
Data set [10] concerns the target 5-hydroxytryptamine receptor 6 (Homo sapiens, UniProt P50406). As to the kind of experiment: Displacement of [3H]-LSD from recombinant human 5HT6 receptor expressed in HEK293 cells measured after 1 hr by microbeta scintillation counting analysis. In kind it is cell-based.
Data set [11] deals with Mus musculus. As to the kind of experiment: Induction of hypothermia in CD-1 mouse assessed as change in body temperature at 15 mg/kg, ip measured after 120 mins by thermometric method (reference value: -0.1 to 0.1 deg C). In kind it is functional, organism-based. In outline: as §1
The subject of data set [12] is Mus musculus. As to the kind of experiment: Induction of hypothermia in CD-1 mouse assessed as change in body temperature at 15 mg/kg, ip measured after 60 mins by thermometric method (reference value: 0.1 deg C). In kind it is functional, organism-based. In outline: as §1
Data set [13] is described as follows: Half life in human liver microsomes at 1 uM by LC-MS analysis. Type of data set: ADME, Microsome. The essentials: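 Compound at 1 μM incubated at 37 °C with 1 mg/mL pooled human liver microsomes and 100 μM NADPH in 0.1 M potassium phosphate pH 7.4, after 5-min preincubation. Samples taken at 0, 5, 10, 15, 30 min and quenched in ice-cold acetonitrile with buspirone internal standard. No-NADPH controls were run. Parent measured by LC-ESI(+)-MS of [M+H+]; half-life reported.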
(In general: Liver microsomes are vesicles of endoplasmic reticulum, rich in cytochrome P450 enzymes.)

Data set [14] deals with T1, 5-hydroxytryptamine receptor 1A (Homo sapiens, UniProt P08908).
T1 sequence (P08908 whole entry): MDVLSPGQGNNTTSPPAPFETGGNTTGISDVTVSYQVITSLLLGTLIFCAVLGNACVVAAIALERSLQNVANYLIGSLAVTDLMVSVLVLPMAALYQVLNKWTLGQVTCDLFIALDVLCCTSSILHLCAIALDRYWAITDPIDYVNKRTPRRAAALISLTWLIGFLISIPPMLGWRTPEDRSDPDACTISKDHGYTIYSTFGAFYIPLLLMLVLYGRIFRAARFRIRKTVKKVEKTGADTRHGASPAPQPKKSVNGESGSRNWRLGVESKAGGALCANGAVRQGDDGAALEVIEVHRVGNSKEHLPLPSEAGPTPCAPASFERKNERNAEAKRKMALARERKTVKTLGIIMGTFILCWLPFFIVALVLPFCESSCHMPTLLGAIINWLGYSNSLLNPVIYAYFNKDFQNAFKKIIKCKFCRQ
As to the kind of experiment: Displacement of [3H]-8-OH-DPAT from recombinant human 5HT1A receptor expressed in CHO cell membranes measured after 60 mins by microbeta scintillation counting analysis.

For data set [15], the system named is Mus musculus. As to the kind of experiment: Induction of hypothermia in CD-1 mouse assessed as change in body temperature at 5 mg/kg, ip measured after 120 mins by thermometric method. Type of data set: functional, organism-based. In outline: as §1
Data set [16] concerns Mus musculus. As to the kind of experiment: Induction of hypothermia in CD-1 mouse assessed as change in body temperature at 5 mg/kg, ip measured after 60 mins by thermometric method. In kind it is functional, organism-based. The essentials: as §1
Data set [17] has as its system Mus musculus. As to the kind of experiment: Induction of hypothermia in CD-1 mouse assessed as change in body temperature at 5 mg/kg, ip measured after 30 mins by thermometric method. Type of data set: functional, organism-based. In outline: as §1
Data set [18] has as its target 5-hydroxytryptamine receptor 7 (Homo sapiens, UniProt P34969). As to the kind of experiment: Displacement of [3H]-5-CT from recombinant human 5HT7 receptor expressed in HEK293 cells measured after 1 hr by microbeta scintillation counting analysis. In kind it is cell-based. (In general: Displacement assays read how much labelled ligand stays bound in the presence of the test substance.)

Data set [19] deals with 5-hydroxytryptamine receptor 2A (Homo sapiens, UniProt P28223). As to the kind of experiment: Displacement of [3H]-ketanserin from recombinant human 5HT2A receptor expressed in HEK293 cells measured after 1.5 hrs by microbeta scintillation counting analysis. In kind it is cell-based.
5-hydroxytryptamine receptor 2A, sequence (P28223 whole entry): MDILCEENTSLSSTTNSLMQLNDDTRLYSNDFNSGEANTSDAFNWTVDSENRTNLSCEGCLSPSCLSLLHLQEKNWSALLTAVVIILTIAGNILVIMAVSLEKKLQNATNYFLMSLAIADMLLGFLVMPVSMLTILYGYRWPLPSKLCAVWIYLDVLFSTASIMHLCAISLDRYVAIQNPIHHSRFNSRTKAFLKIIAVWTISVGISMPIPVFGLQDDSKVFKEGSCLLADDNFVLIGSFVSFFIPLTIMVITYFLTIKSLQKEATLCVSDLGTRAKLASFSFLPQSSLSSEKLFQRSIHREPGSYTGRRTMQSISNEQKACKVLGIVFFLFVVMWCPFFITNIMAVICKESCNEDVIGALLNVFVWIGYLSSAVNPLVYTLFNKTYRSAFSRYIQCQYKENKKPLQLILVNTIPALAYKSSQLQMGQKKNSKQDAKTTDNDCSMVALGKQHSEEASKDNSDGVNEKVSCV
For data set [20], the system named is Mus musculus. As to the kind of experiment: Induction of hypothermia in CD-1 mouse assessed as change in body temperature at 17.5 mg/kg, ip measured after 120 mins by thermometric method (reference value: -0.1 to 0.1 deg C). Type of data set: functional, organism-based. The essentials: as §1
Data set [21] deals with Mus musculus. As to the kind of experiment: Induction of hypothermia in CD-1 mouse assessed as change in body temperature at 20 mg/kg, ip measured after 120 mins by thermometric method. Type of data set: functional, organism-based. The essentials:
as §1

For data set [22], the system named is Mus musculus. As to the kind of experiment: Induction of hypothermia in CD-1 mouse assessed as change in body temperature at 20 mg/kg, ip measured after 30 mins by thermometric method. Type of data set: functional, organism-based. The essentials: as §1
Data set [23] has as its system Mus musculus. As to the kind of experiment: Induction of hypothermia in CD-1 mouse assessed as change in body temperature at 20 mg/kg, ip measured after 30 mins in presence of WAY100635 by thermometric method. Type of data set: functional, organism-based.
For data set [24], the system named is Mus musculus. As to the kind of experiment: Induction of hypothermia in CD-1 mouse assessed as change in body temperature at 20 mg/kg, ip measured after 60 mins in presence of WAY100635 by thermometric method. Type of data set: functional, organism-based.
Data set [25] has as its system Mus musculus. As to the kind of experiment: Antidepressant-like activity in CD-1 mouse assessed as decrease in immobility time at 20 mg/kg, ip measured after 30 mins by forced swim test. Type of data set: functional, organism-based. The essentials:
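Male CD-1 mice (23–40 g), 6–8 per dose, given test agent ip in 10% aqueous DMSO (10 mL/kg) 30 min before test. Mice were placed singly in glass cylinders (25 cm high, 10 cm diameter) holding 20 cm water at 23 °C for 6 min. Immobility (passive floating) was timed over the last 4 min after a 2-min adaptation. Analysis by Dunnett's test.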

D(2) dopamine receptor, sequence (P14416 whole entry): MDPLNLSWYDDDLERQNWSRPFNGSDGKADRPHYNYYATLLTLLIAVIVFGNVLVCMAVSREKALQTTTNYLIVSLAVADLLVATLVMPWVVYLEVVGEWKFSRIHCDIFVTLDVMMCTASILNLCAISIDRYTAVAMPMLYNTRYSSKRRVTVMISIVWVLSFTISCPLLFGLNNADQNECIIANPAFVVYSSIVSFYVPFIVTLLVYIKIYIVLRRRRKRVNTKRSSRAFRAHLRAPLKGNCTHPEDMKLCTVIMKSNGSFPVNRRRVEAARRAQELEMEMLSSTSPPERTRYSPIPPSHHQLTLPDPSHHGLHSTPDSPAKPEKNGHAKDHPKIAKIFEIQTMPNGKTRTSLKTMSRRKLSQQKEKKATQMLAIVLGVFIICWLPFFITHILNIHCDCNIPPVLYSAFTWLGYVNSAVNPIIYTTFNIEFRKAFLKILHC
5-hydroxytryptamine receptor 7, sequence (P34969 whole entry): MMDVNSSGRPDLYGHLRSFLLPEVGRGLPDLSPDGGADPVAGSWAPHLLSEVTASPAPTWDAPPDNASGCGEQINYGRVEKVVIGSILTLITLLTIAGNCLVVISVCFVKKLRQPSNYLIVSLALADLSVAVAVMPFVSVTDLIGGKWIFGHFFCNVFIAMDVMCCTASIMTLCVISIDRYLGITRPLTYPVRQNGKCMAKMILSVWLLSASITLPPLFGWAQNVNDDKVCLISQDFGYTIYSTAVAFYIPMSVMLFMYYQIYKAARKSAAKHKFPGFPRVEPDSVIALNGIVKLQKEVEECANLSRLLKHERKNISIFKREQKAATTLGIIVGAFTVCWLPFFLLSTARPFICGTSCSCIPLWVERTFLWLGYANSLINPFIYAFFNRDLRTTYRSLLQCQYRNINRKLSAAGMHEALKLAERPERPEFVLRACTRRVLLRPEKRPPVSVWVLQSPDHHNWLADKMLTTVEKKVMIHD
5-hydroxytryptamine receptor 6, sequence (P50406 whole entry): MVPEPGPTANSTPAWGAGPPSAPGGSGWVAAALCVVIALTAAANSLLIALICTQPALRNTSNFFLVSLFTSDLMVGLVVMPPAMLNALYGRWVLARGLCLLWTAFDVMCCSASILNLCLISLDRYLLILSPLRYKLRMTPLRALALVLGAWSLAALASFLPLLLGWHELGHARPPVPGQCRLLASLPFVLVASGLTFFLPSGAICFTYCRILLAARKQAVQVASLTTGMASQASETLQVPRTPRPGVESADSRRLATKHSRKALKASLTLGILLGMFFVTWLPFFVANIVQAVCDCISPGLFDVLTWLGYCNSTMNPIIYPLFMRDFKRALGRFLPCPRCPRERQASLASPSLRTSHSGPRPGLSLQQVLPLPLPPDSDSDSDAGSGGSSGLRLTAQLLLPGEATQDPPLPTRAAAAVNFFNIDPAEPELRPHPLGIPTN
Sodium-dependent serotonin transporter, sequence (P31652 whole entry): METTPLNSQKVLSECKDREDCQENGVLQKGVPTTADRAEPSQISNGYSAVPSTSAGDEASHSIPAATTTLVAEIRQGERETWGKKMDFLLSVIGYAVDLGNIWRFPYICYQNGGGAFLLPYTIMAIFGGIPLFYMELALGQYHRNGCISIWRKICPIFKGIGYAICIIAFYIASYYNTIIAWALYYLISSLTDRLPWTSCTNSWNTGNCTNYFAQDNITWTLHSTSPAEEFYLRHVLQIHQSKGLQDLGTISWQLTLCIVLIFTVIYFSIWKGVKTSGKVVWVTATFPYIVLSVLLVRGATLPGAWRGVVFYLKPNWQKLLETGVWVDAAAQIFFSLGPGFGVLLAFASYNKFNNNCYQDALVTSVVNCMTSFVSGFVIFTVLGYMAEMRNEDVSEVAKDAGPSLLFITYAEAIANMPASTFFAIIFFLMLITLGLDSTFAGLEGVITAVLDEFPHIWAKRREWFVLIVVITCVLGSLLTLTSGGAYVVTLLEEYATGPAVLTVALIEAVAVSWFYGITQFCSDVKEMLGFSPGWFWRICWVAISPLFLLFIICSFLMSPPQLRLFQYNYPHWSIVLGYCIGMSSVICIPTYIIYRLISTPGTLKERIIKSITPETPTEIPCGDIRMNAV

Broadly, the pKi is the negative decadic logarithm of the Ki, by convention in mol/L. Usually half-life stands for the time in which the quantity being followed falls by half. Lower therefore signals fast loss. Turning to `COc1ccc(-c2c(=O)n(CCCCN3CCCC(c4c[nH]c5ccc(OC)cc45)C3)c(=O)n3ccccc23)cc1` (stereo unspecified), the negative-log Ki (pKi) in data set [1] was 7.07; at D(2) dopamine receptor, 4.95; in [10] it was 6.16; in data set [14] it was 7.21; in [18], 6.02; in data set [19] it was 6.50. The deltaT in the data set on Mus musculus [2] is 0.2 °C; with Mus musculus [3] it was -0.5 °C; in the data set with Mus musculus [4], -0.2 °C; with Mus musculus [5], 0.3 °C; in the data set with Mus musculus [6], -1 °C; with Mus musculus [7], -0.1 °C. In addition, the deltaT in the data set on Mus musculus [8] was -0.6 °C; with Mus musculus [9], 0.1 °C; in the data set with Mus musculus [11] it was 0.2 °C; in the data set on Mus musculus [12] it was 0.2 °C; with Mus musculus [15] it was -0.2 °C; in the data set with Mus musculus [16], 0.2 °C. The deltaT in the data set on Mus musculus [17] was -0.2 °C; with Mus musculus [20], 0.1 °C; in the data set on Mus musculus [21] it was 0 °C; with Mus musculus [22], -2.4 °C. The half-life at 1 µM in data set [13] is 3.31 min.
`O=c1c(-c2ccccc2)c2ccccn2c(=O)n1CCCCN1CCCC(c2c[nH]c3ccccc23)C1` (stereo unspecified): the negative-log Ki (pKi) in [1] is 7.17; on D(2) dopamine receptor, 4.75; in data set [10], 6.36; in [14], 7.66; in [18], 5.95; in data set [19] it was 6.36. Besides, the deltaT was -0.5 °C in the data set with Mus musculus [2]; -0.3 °C with Mus musculus [6]; 0.1 °C in the data set with Mus musculus [9]; 0 °C in the data set on Mus musculus [23]; 0.1 °C with Mus musculus [24]; -0.8 °C with Mus musculus [15]. In addition, the deltaT is -0.4 °C in the data set on Mus musculus [16], -0.1 °C in the data set on Mus musculus [17], 0.2 °C in the data set with Mus musculus [21] and -0.9 °C with Mus musculus [22]. Besides, in [13], the half-life at 1 µM worked out at 6.12 min. Besides, in the data set on Mus musculus [25], the outcome was inactive.
